The text below walks through data of ChEMBL document CHEMBL1123389, “3-Hydroxy-3-methylglutaryl-coenzyme A reductase inhibitors. 2. Structural modification of 7-(substituted aryl)-3,5-dihydroxy-6-heptenoic acids and their lactone derivatives” (J Med Chem, 1986).

The target of assay [1] is T1, 3-hydroxy-3-methylglutaryl-coenzyme A reductase (Rattus norvegicus, UniProt P51639).
T1 sequence (P51639 whole entry): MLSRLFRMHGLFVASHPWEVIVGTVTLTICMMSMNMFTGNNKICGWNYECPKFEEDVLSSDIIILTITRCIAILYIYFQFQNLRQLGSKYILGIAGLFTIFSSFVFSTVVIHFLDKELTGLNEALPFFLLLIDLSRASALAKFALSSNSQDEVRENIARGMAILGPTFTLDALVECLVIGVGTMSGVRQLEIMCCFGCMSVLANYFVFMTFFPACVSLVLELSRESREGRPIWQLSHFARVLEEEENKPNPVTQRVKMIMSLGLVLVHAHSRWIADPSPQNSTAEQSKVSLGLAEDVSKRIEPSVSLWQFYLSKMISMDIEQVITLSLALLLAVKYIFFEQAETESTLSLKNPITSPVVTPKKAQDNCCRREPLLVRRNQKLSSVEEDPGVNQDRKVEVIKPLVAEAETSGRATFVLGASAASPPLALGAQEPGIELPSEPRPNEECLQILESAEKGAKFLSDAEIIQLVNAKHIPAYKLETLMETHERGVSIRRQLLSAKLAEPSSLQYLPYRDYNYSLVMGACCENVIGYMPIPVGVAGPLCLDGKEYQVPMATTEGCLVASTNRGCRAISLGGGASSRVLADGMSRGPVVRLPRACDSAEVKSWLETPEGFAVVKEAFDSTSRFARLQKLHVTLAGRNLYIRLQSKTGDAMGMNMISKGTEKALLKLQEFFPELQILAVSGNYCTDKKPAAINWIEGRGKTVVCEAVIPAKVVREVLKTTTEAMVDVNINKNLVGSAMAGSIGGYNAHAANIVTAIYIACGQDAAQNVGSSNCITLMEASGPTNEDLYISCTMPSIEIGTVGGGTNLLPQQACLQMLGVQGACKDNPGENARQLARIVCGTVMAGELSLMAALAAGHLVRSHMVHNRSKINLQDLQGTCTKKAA
Briefly: Inhibition of solubilized, partially purified rat liver HMG-CoA reductase. A digest of the protocol: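 Enzyme solubilized from fresh microsomes and purified through the second ammonium sulfate precipitation. It was diluted in 100 mM phosphate, pH 7.2, to give 50 000–60 000 dpm per 100 μL in control. Assay mix (0.8 mL): phosphate pH 7.2 100 mM, MgCl2 3 mM, NADP 3 mM, glucose 6-phosphate 10 mM, G6PDH 3 units, glutathione 50 mM, [14C]HMG-CoA 0.2 mM. Compounds were added as dihydroxy acid Na salts at multiple concentrations. Incubation ran 40 min at 37 °C, stopped with HCl, then lactonized. [14C]mevalonolactone was separated on Bio-Rex 5 and counted. IC50 came from a least-squares line of % inhibition vs concentration.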

For assay [2], the target named is T2, 3-hydroxy-3-methylglutaryl-coenzyme A reductase (Rattus norvegicus) (UniProt P51639).
T2 sequence (whole entry): T1 sequence (P51639 whole entry)
Briefly: Relative potency to inhibit solubilized, partially purified rat liver HMG-CoA reductase compared with that of compactin.

In turn, `O=C1C[C@H](O)C[C@@H](/C=C/c2ccc(OCc3ccc(F)cc3)c(Cl)c2Cl)O1` registered an IC50 in assay [1] of 17 µM. This compound had a Relative potency in assay [2] of 0.12.
Turning to `O=C1C[C@H](O)C[C@@H](/C=C/c2c(Cl)cc(Cl)cc2OCc2cccnc2)O1`, the IC50 in assay [1] worked out at 3.4 µM. Further, in assay [2], the Relative potency was 0.6.
For `COc1ccc(COc2cc(Cl)cc(Cl)c2/C=C/[C@@H]2C[C@@H](O)CC(=O)O2)cc1` the same measures were 2.6 µM and 0.8.
Compound `O=C1C[C@H](O)C[C@@H](/C=C/c2c(Cl)cc(Cl)cc2OC(c2ccccc2)c2ccccc2)O1` returned an IC50 in assay [1] of 6.3 µM. The compound further registered a Relative potency in assay [2] of 0.7.
Compound `Cc1cc(OCc2ccccc2)cc(C)c1/C=C/[C@@H]1C[C@@H](O)CC(=O)O1` registered an IC50 in assay [1] of 0.62 µM. Also, the Relative potency in assay [2] is 3.7.
`Cc1ccc(COc2cc(Cl)cc(Cl)c2/C=C/[C@@H]2C[C@@H](O)CC(=O)O2)cc1`: in assay [1], half-maximal inhibition (IC50) required 4.9 µM. Moreover, the Relative potency in assay [2] worked out at 0.3.
In the case of `O=C1C[C@H](O)C[C@@H](/C=C/c2c(Cl)cc(Cl)cc2OCc2cc[n+]([O-])cc2)O1`, the IC50 in assay [1] was found to be 117 µM. In assay [2], the Relative potency amounted to 0.016.
Take `O=C1C[C@H](O)C[C@@H](/C=C/c2c(Cl)cc(Cl)cc2OCc2ccc(F)cc2)O1`: the IC50 in assay [1] worked out at 0.2 µM. The compound also yielded a Relative potency in assay [2] of 7.5.
Take `O=C1C[C@H](O)CC(CCc2c(Cl)cc(Cl)cc2OCc2ccccc2F)O1` (stereo partly drawn): the IC50 in assay [1] came out at 0.15 µM. In assay [2], this compound came in with a Relative potency of 10.
In assay [1], `C=CCOc1cc(Cl)cc(Cl)c1/C=C/[C@@H]1C[C@@H](O)CC(=O)O1` had an IC50 of 0.76 µM. Besides, the Relative potency in assay [2] was 3.2.
For `O=C1C[C@H](O)C[C@@H](/C=C/c2c(Cl)cc(Cl)cc2OCc2c(F)c(F)c(F)c(F)c2F)O1`, the half-inhibitory concentration (IC50) in assay [1] was 0.7 µM. For the same compound, the Relative potency in assay [2] came out at 2.3.
In assay [1], `O=C1C[C@H](O)CC(CCc2c(Cl)cc(Cl)cc2OCC2CCCCC2)O1` (stereo partly drawn) displayed an IC50 of 0.75 µM. Also, the Relative potency in assay [2] is 4.4.
Compound `O=C1C[C@H](O)C[C@@H](/C=C/c2ccccc2Cl)O1` came in with an IC50 in assay [1] of 7.4 µM. The compound also registered a Relative potency in assay [2] of 0.15.
`CSCOc1cc(Cl)cc(Cl)c1/C=C/[C@@H]1C[C@@H](O)CC(=O)O1` gave an IC50 in assay [1] of 0.76 µM. The compound also came in with a Relative potency in assay [2] of 2.1.

What is called IC50 is the concentration that inhibits the measured activity by half. A high value points to weaker potency in that assay.
